According to ChEMBL document CHEMBL1148770, “Conformation-activity relationship of neuropeptide S and some structural mutants: helicity affects their interaction with the receptor” (J Med Chem, 2007):
pEC50, pIC50: −log10 of the molar value. Square brackets hold non-standard residues; d marks the D form. Peptide text beside a SMILES is read from it. Aib = CC(C)(N)C(=O)O

Columns and labels:
Assay type in all cases: functional, cell-based
[1] = biological target: T1, Neuropeptide S receptor (Mus musculus) (UniProt Q8BZP8); assay: Agonist activity at mouse recombinant NPSR expressed in HEK293 cells assessed as calcium mobilization relative to baseline
T1 sequence (whole entry): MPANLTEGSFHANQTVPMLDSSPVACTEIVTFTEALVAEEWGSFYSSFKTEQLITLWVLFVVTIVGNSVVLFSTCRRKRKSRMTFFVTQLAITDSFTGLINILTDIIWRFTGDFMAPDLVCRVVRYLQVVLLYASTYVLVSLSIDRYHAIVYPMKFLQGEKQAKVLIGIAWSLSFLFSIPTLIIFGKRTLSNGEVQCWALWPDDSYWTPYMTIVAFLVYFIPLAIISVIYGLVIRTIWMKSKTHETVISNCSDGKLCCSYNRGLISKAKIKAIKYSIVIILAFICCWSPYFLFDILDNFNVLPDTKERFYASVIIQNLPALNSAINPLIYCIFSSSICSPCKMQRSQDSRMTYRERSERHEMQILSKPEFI
In short: (§1)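 HEK293 cells stably expressing mouse NPSR, grown in DMEM/10% FBS/2 mM glutamine/hygromycin at 37 °C, 5% CO2. Seeded 50,000 cells/well on poly-D-lysine; next day loaded 30 min at 37 °C with 3 µM Fluo-4 AM, 2.5 mM probenecid, 0.01% pluronic acid. Read in HBSS/20 mM HEPES/probenecid/Brilliant Black at ≈22 °C on FlexStation; peak fluorescence change as % baseline; logistic fit; ≥4 experiments in duplicate.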

Neuropeptide S receptor [2] = biological target: T2, Neuropeptide S receptor (Mus musculus, UniProt Q8BZP8); assay: Agonist activity at mouse recombinant NPSR expressed in HEK293 cells assessed as calcium mobilization; in short: as §1
T2 sequence (Q8BZP8 whole entry): T1 sequence (whole entry)

Neuropeptide S receptor [3] = biological target: T2, Neuropeptide S receptor; assay: Antagonist activity at mouse NPSR expressed in HEK293 cells assessed as inhibition of 10 nM hNPS-induced calcium mobilization
In short: (§2)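 Mouse NPSR stably expressed in HEK293 cells, grown with hygromycin, then plated at 50 000 cells/well. Next day, cells were loaded for 30 min at 37 °C with 3 µM Fluo-4 AM, 2.5 mM probenecid and 0.01% pluronic acid. The assay buffer was HBSS with 20 mM HEPES, probenecid and 500 µM Brilliant Black. Fluorescence was read at about 22 °C. pIC50 came from a logistic fit of peak fluorescence (% of baseline). At least four experiments, each in duplicate.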

Neuropeptide S receptor [4] = biological target: T2, Neuropeptide S receptor; assay: Antagonist activity at mouse NPSR expressed in HEK293 cells assessed as inhibition of 100 nM hNPS-induced calcium mobilization; in short: as §2

Emax [1] | pEC50 (Neuropeptide S receptor [2]) | pIC50 (Neuropeptide S receptor [3]) | pIC50 (Neuropeptide S receptor [4]) | Compound
65% | 6.72 | 6.27 | 5.79 | CSCC[C@H](NC(=O)CNC(=O)[C@@H](NC(=O)CNC(=O)[C@@H](NC(=O)C(C)(C)NC(=O)[C@H](CC(N)=O)NC(=O)[C@H](CCCNC(=N)N)NC(=O)[C@H](Cc1ccccc1)NC(=O)[C@@H](N)CO)C(C)C)[C@@H](C)O)C(=O)N[C@@H](CCCCN)C(=O)N[C@@H](CCCCN)C(=O)N[C@H](C(=O)N[C@@H](CO)C(=O)N[C@@H](Cc1ccccc1)C(=O)N[C@@H](CCC(N)=O)C(=O)N[C@@H](CCCNC(=N)N)C(=O)N[C@@H](C)C(=O)N[C@@H](CCCCN)C(=O)N[C@@H](CO)C(=O)O)[C@@H](C)O (H-SFRN[Aib]VGTGMKKTSFQRAKS-OH)
175% | 8.04 | – | – | CSCC[C@H](NC(=O)CNC(=O)[C@@H](NC(=O)CNC(=O)[C@@H](NC(=O)CNC(=O)[C@H](CC(N)=O)NC(=O)[C@H](CCCNC(=N)N)NC(=O)[C@H](Cc1ccccc1)NC(=O)[C@@H](N)CO)C(C)C)[C@@H](C)O)C(=O)N[C@@H](CCCCN)C(=O)N[C@@H](CCCCN)C(=O)N[C@H](C(=O)N[C@@H](CO)C(=O)N[C@@H](Cc1ccccc1)C(=O)N[C@@H](CCC(N)=O)C(=O)N[C@@H](CCCNC(=N)N)C(=O)N[C@@H](C)C(=O)N[C@@H](CCCCN)C(=O)N[C@@H](CO)C(=O)O)[C@@H](C)O [NEUROPEPTIDE S] (H-SFRNGVGTGMKKTSFQRAKS-OH)
